Experimental data published in ChEMBL document CHEMBL1629494, “New amino acid esters of salicylanilides active against MDR-TB and other microbes” (Eur J Med Chem, 2010).
Converted amounts (≈) assume the structure as drawn.

How the values were obtained:
Aspergillus fumigatus [1] = experiment: Antifungal activity against Aspergillus fumigatus 231 after 48 hrs by broth microdilution method; assay type: functional; conditions: Aspergillus fumigatus, 231, 48 h
Mycobacterium avium [2] = experiment: Antimycobacterial activity against multidrug-resistant Mycobacterium avium 330/88 after 21 days by micromethod; assay type: functional; conditions: 330/88, 504 h
Procedure, shortened: (§1)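 Micromethod in Sula semisynthetic medium, with compounds added as DMSO solutions at 1000, 500, 250, 125, 62, 32, 16, 8, 4, 2, 1, 0.5, 0.25. Inoculum dilutions: H37Rv 10^-3; M. avium 330/88 10^-5; M. kansasii 235/80 10^-4; M. kansasii 6509/96 10^-5. Incubated at 37 °C, read at 14 and 21 days, and at 7 days for M. kansasii. MIC was the lowest concentration inhibiting growth.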

Mycobacterium kansasii [3] = experiment: Antimycobacterial activity against Mycobacterium kansasii 6509/96 after 21 days by micromethod; assay type: functional; conditions: 6509/96, 504 h; procedure, shortened: as §1
[4] = test system: Mycobacterium tuberculosis; experiment: Antimycobacterial activity against drug-sensitive Mycobacterium tuberculosis; assay type: functional
Trichosporon beigelii [5] = experiment: Antifungal activity against Trichosporon beigelii 1188 after 24 hrs by broth microdilution method; assay type: functional; conditions: Trichosporon beigelii, 1188, 24 h
Nakaseomyces glabratus [6] = experiment: Antifungal activity against Candida glabrata 20/I after 24 hrs by broth microdilution method; assay type: functional
Lichtheimia corymbifera [7] = experiment: Antifungal activity against Absidia corymbifera 272 after 48 hrs by broth microdilution method; assay type: functional; conditions: Lichtheimia corymbifera, 272, 48 h
Mycobacterium kansasii [8] = experiment: Antimycobacterial activity against Mycobacterium kansasii 235/80 after 21 days by micromethod; assay type: functional; conditions: 235/80, 504 h; procedure, shortened: as §1
[9] = test system: Mycobacterium tuberculosis; experiment: Antimycobacterial activity against Mycobacterium tuberculosis H37Rv 331/88 after 21 days by micromethod; assay type: functional; conditions: H37Rv 331/88, 504 h; procedure, shortened: as §1
Candida tropicalis [10] = experiment: Antifungal activity against Candida tropicalis 156 after 24 hrs by broth microdilution method; assay type: functional; conditions: Candida tropicalis, 156, 24 h
Trichosporon beigelii [11] = experiment: Antifungal activity against Trichosporon beigelii 1188 after 48 hrs by broth microdilution method; assay type: functional; conditions: Trichosporon beigelii, 1188, 48 h
Candida tropicalis [12] = experiment: Antifungal activity against Candida tropicalis 156 after 48 hrs by broth microdilution method; assay type: functional; conditions: Candida tropicalis, 156, 48 h
Mycobacterium kansasii [13] = experiment: Antimycobacterial activity against Mycobacterium kansasii 235/80 after 14 days by micromethod; assay type: functional; conditions: 235/80, 336 h; procedure, shortened: as §1
Mycobacterium kansasii [14] = experiment: Antimycobacterial activity against Mycobacterium kansasii; assay type: functional
Pichia kudriavzevii [15] = experiment: Antifungal activity against Candida krusei E28 after 48 hrs by broth microdilution method; assay type: functional; conditions: E28, 48 h
[16] = test system: Trichophyton mentagrophytes; experiment: Antifungal activity against Trichophyton mentagrophytes after 24 hrs by broth microdilution method; assay type: functional
[17] = test system: Mycobacterium tuberculosis; experiment: Antimycobacterial activity against Mycobacterium tuberculosis H37Rv 331/88 after 14 days by micromethod; assay type: functional; conditions: H37Rv 331/88, 336 h; procedure, shortened: as §1
Mycobacterium avium [18] = experiment: Antimycobacterial activity against Mycobacterium avium; assay type: functional
Aspergillus fumigatus [19] = experiment: Antifungal activity against Aspergillus fumigatus 231 after 24 hrs by broth microdilution method; assay type: functional; conditions: Aspergillus fumigatus, 231, 24 h
Candida albicans [20] = experiment: Antifungal activity against Candida albicans ATCC 44859 after 48 hrs by broth microdilution method; assay type: functional; conditions: ATCC 44859, 48 h
Mycobacterium avium [21] = experiment: Antimycobacterial activity against multidrug-resistant Mycobacterium avium 330/88 after 14 days by micromethod; assay type: functional; conditions: 330/88, 336 h; procedure, shortened: as §1
Pichia kudriavzevii [22] = experiment: Antifungal activity against Candida krusei E28 after 24 hrs by broth microdilution method; assay type: functional; conditions: E28, 24 h
[23] = Lipophilicity, log P of the compound; assay type: physicochemical; conditions: octanol/water
Lichtheimia corymbifera [24] = experiment: Antifungal activity against Absidia corymbifera 272 after 24 hrs by broth microdilution method; assay type: functional; conditions: Lichtheimia corymbifera, 272, 24 h
Mycobacterium kansasii [25] = experiment: Antimycobacterial activity against Mycobacterium kansasii 6509/96 after 7 days by micromethod; assay type: functional; conditions: 6509/96, 168 h; procedure, shortened: as §1
Candida albicans [26] = experiment: Antifungal activity against Candida albicans ATCC 44859 after 24 hrs by broth microdilution method; assay type: functional; conditions: ATCC 44859, 24 h
[27] = test system: Trichophyton mentagrophytes; experiment: Antifungal activity against Trichophyton mentagrophytes after 48 hrs by broth microdilution method; assay type: functional
Mycobacterium kansasii [28] = experiment: Antimycobacterial activity against Mycobacterium kansasii 6509/96 after 14 days by micromethod; assay type: functional; conditions: 6509/96, 336 h; procedure, shortened: as §1
Mycobacterium kansasii [29] = experiment: Antimycobacterial activity against Mycobacterium kansasii 235/80 after 7 days by micromethod; assay type: functional; conditions: 235/80, 168 h; procedure, shortened: as §1
Nakaseomyces glabratus [30] = experiment: Antifungal activity against Candida glabrata 20/I after 48 hrs by broth microdilution method; assay type: functional

CC(=O)N[C@@H](Cc1ccccc1)C(=O)Oc1ccc(Cl)cc1C(=O)Nc1ccc(Br)cc1
MIC (Aspergillus fumigatus [1]): > 125 µM
MIC (Mycobacterium avium [2]): 8 µM (≈ 4.13 µg/mL)
MIC (Mycobacterium kansasii [3]): 8 µM (≈ 4.13 µg/mL)
MIC [4]: 1 µM (≈ 0.516 µg/mL)
MIC (Trichosporon beigelii [5]): 125 µM (≈ 64.5 µg/mL)
MIC (Nakaseomyces glabratus [6]): > 125 µM
MIC (Lichtheimia corymbifera [7]): > 125 µM
MIC (Mycobacterium kansasii [8]): 4 µM (≈ 2.06 µg/mL)
MIC [9]: 2 µM (≈ 1.03 µg/mL)
MIC (Candida tropicalis [10]): > 125 µM
MIC (Trichosporon beigelii [11]): > 125 µM
MIC (Candida tropicalis [12]): > 125 µM
MIC (Mycobacterium kansasii [13]): 4 µM (≈ 2.06 µg/mL)
MIC (Mycobacterium kansasii [14]): 1 µM (≈ 0.516 µg/mL)
MIC (Pichia kudriavzevii [15]): > 125 µM
MIC [16]: > 125 µM
MIC [17]: 2 µM (≈ 1.03 µg/mL)
MIC (Mycobacterium avium [18]): 1 µM (≈ 0.516 µg/mL)
MIC (Aspergillus fumigatus [19]): 125 µM (≈ 64.5 µg/mL)
MIC (Candida albicans [20]): > 125 µM
MIC (Mycobacterium avium [21]): 4 µM (≈ 2.06 µg/mL)
MIC (Pichia kudriavzevii [22]): 125 µM (≈ 64.5 µg/mL)
logP [23]: 4.83
MIC (Lichtheimia corymbifera [24]): 125 µM (≈ 64.5 µg/mL)
MIC (Mycobacterium kansasii [25]): 4 µM (≈ 2.06 µg/mL)
MIC (Candida albicans [26]): 125 µM (≈ 64.5 µg/mL)
MIC [27]: > 125 µM
MIC (Mycobacterium kansasii [28]): 4 µM (≈ 2.06 µg/mL)
MIC (Mycobacterium kansasii [29]): 4 µM (≈ 2.06 µg/mL)
MIC (Nakaseomyces glabratus [30]): > 125 µM
